Reference: ChEMBL document CHEMBL1137713, “Synthesis and antimalarial activity of pyrazolo and pyrimido benzothiazine dioxide derivatives” (2009)
Calls of active or inactive are those of the source. The calls are words filed in the database; no cut-off is given here.

Columns and labels:
[1] = molecular target: T1, Histidine-rich protein PFHRP-II (Plasmodium falciparum) (UniProt P05227); test: Inhibition of beta-hematin formation assessed as inhibition of flavoprotein polymerization at 5 to 100 mM after 48 hrs; assay type: functional
T1 sequence (whole entry): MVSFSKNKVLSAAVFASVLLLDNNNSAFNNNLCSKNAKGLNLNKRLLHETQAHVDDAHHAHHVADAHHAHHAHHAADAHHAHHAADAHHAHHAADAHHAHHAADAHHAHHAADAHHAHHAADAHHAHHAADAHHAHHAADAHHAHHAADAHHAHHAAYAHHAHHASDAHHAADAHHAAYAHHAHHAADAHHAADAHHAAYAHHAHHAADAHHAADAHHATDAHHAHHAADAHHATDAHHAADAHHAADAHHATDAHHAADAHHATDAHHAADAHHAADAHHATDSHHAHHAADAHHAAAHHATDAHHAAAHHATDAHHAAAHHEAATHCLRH
Summary of the method: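 Hemin chloride in DMSO is mixed with compound in DMSO (100–5 range), tested in triplicate, with water or DMSO controls. Reaction is started with 0.2 M acetate buffer pH 4.4 and run at 37 °C for 48 h. Pellet is washed twice with DMSO, dissolved in 0.2 N NaOH, diluted 1:2 in 0.1 N NaOH, and read at 405 nm. Result is % inhibition of FP polymerization.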

Plasmodium berghei [2] = test: Antimalarial activity against chloroquine-sensitive Plasmodium berghei ANKA infected BALB/c mice (Mus musculus) erythrocytes at 10 uM after 18 hrs as reduced hemoglobin hydrolysis; assay type: functional
Summary of the method: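 Trophozoite-rich extract from P. berghei-infected mouse blood (30–50% parasitemia, Percoll-enriched mature forms, saponin-lysed, freeze-thawed) digests native mouse hemoglobin with 10 mM GSH in 0.2 M acetate buffer pH 5.4. Compound is added in DMSO. Incubation is 37 °C for 18 h. Globin 14 kDa band is assessed by SDS-PAGE densitometry against a DMSO control and expressed as % inhibition of hydrolysis.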

Plasmodium berghei [3] = test: Antimalarial activity against chloroquine-sensitive Plasmodium berghei ANKA infected BALB/c mice (Mus musculus) erythrocytes at 20 mg/kg intraperitoneal dose for 4 days
Plasmodium berghei [4] = test: Antimalarial activity against chloroquine-sensitive Plasmodium berghei ANKA infected BALB/c mice (Mus musculus) erythrocytes at 20 mg/kg intraperitoneal dose for 4 days as parasitaemia
Plasmodium berghei [5] = test: Antimalarial activity as MST against chloroquine-sensitive Plasmodium berghei ANKA infected BALB/c mice (Mus musculus) erythrocytes at 20 mg/kg intraperitoneal dose for 4 days (RVb=11.66+/-1.66 days); assay type: functional
Plasmodium berghei [6] = test: Antimalarial activity as parasitaemia against chloroquine-sensitive Plasmodium berghei ANKA infected BALB/c mice (Mus musculus) erythrocytes at 25 mg/kg intraperitoneal dose for 4 days; assay type: functional
Summary of the method: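 Male Balb-C mice infected with 10^6 P. berghei ANKA-infected erythrocytes; n=6. Compound is given as a DMSO stock diluted in 2% saline–Tween 20, ip once daily for 4 days starting 2 h post-infection. Chloroquine is given at 25 mg/kg. Day-4 parasitemia is read from Giemsa smears and survival days are recorded versus untreated controls. Mean ± SEM.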

Plasmodium berghei [7] = test: Antimalarial activity as MST against chloroquine-sensitive Plasmodium berghei ANKA infected BALB/c mice (Mus musculus) erythrocytes at 25 mg/kg intraperitoneal dose for 4 days (RVb=11.66+/-1.66 days); assay type: functional

| inhibition [1] [%] | Structure (SMILES) | inhibition at 10 µM (Plasmodium berghei [2]) [%] | other results |
| --- | --- | --- | --- |
| < 5 | Cc1ccc(C)c(N2c3cc(Cl)ccc3S(=O)(=O)c3c(N)n[nH]c32)c1 | 69.4 |  |
| < 5 | Cc1ccccc1N1c2cc(Cl)ccc2S(=O)(=O)c2c(N)nc(N)nc21 | 72.6 |  |
| < 5 | Nc1n[nH]c2c1S(=O)(=O)c1cc(Cl)ccc1N2c1cccc(Cl)c1 | 0 |  |
| < 5 | Cc1ccc(N2c3ccc(Cl)cc3S(=O)(=O)c3c(N)nc(N)nc32)cc1 | 0 |  |
| < 5 | Nc1nc(N)c2c(n1)N(c1ccc(Cl)cc1)c1ccc(Cl)cc1S2(=O)=O | 0 |  |
| < 5 | Nc1nc(N)c2c(n1)N(c1cccc(Cl)c1)c1cc(Cl)ccc1S2(=O)=O | 0 |  |
|  | CCN(CC)CCCC(C)Nc1ccnc2cc(Cl)ccc12 (configuration not stated) [CHLOROQUINE] | 24.1 | Activity (Plasmodium berghei [6]): 1.3%; Activity (Plasmodium berghei [7]): 30 days |
| < 5 | Nc1n[nH]c2c1S(=O)(=O)c1cc(Cl)ccc1N2c1ccccc1 | 0 |  |
| < 5 | Nc1n[nH]c2c1S(=O)(=O)c1ccc(Cl)cc1N2c1ccc(Cl)cc1 | 55.8 |  |
| < 5 | COc1cccc(N2c3ccc(Cl)cc3S(=O)(=O)c3c(N)n[nH]c32)c1 | 0 |  |
| < 5 | Nc1nc(N)c2c(n1)N(c1ccc(Br)cc1)c1ccc(Cl)cc1S2(=O)=O | 0 |  |
| < 5 | COc1ccc(N2c3ccc(Cl)cc3S(=O)(=O)c3c(N)nc(N)nc32)cc1 | 0 |  |
| < 5 | Cc1ccccc1N1c2ccc(Cl)cc2S(=O)(=O)c2c(N)n[nH]c21 | 0 |  |
| < 5 | Nc1n[nH]c2c1S(=O)(=O)c1ccc(Cl)cc1N2c1ccccc1 | 76.4 |  |
| < 5 | Nc1n[nH]c2c1S(=O)(=O)c1ccc(Cl)cc1N2c1ccc(Cl)c(Cl)c1 | 67.6 |  |
| < 5 | Cc1ccc(N2c3cc(Cl)ccc3S(=O)(=O)c3c(N)nc(N)nc32)cc1 | 50.1 |  |
| < 5 | Nc1nc(N)c2c(n1)N(c1ccc(Cl)c(Cl)c1)c1ccc(Cl)cc1S2(=O)=O | 0 |  |
| < 5 | COc1cccc(N2c3cc(Cl)ccc3S(=O)(=O)c3c(N)n[nH]c32)c1 | 47.3 |  |
| < 5 | Cc1ccc(C)c(N2c3cc(Cl)ccc3S(=O)(=O)c3c(N)nc(N)nc32)c1 | 64.6 |  |
| < 5 | Cc1ccc(C)c(N2c3ccc(Cl)cc3S(=O)(=O)c3c(N)nc(N)nc32)c1 | 0 |  |

| inhibition [1] [%] | Structure (SMILES) | inhibition at 10 µM (Plasmodium berghei [2]) [%] | other results |
| --- | --- | --- | --- |
| < 5 | Nc1nc(N)c2c(n1)N(c1ccc(Br)cc1)c1cc(Cl)ccc1S2(=O)=O | 49 |  |
| < 5 | Cc1ccc(N2c3cc(Cl)ccc3S(=O)(=O)c3c(N)n[nH]c32)cc1 | 78.8 |  |
| < 5 | COc1ccc(N2c3ccc(Cl)cc3S(=O)(=O)c3c(N)n[nH]c32)cc1 | 0 |  |
| < 5 | Nc1n[nH]c2c1S(=O)(=O)c1cc(Cl)ccc1N2c1ccc(Cl)c(Cl)c1 | 0 |  |
|  | CC(C)CC(=O)N[C@H](C(=O)N[C@H](C(=O)N[C@@H](CC(C)C)[C@@H](O)CC(=O)N[C@@H](C)C(=O)N[C@@H](CC(C)C)[C@@H](O)CC(=O)O)C(C)C)C(C)C [PEPSTATIN] | 92.9 |  |
| < 5 | Nc1nc(N)c2c(n1)N(c1ccc(Cl)cc1)c1cc(Cl)ccc1S2(=O)=O | 67.2 |  |
| < 5 | Cc1ccc(C)c(N2c3ccc(Cl)cc3S(=O)(=O)c3c(N)n[nH]c32)c1 | 0 |  |
| < 5 | Nc1nc(N)c2c(n1)N(c1cccc(Cl)c1)c1ccc(Cl)cc1S2(=O)=O | 0 |  |
| < 5 | Nc1nc(N)c2c(n1)N(c1ccc(Cl)c(Cl)c1)c1cc(Cl)ccc1S2(=O)=O | 76 |  |
| < 5 | COc1cccc(N2c3cc(Cl)ccc3S(=O)(=O)c3c(N)nc(N)nc32)c1 | 56.3 |  |
| < 5 | Cc1ccc(N2c3ccc(Cl)cc3S(=O)(=O)c3c(N)n[nH]c32)cc1 | 0 |  |
| < 5 | Nc1n[nH]c2c1S(=O)(=O)c1cc(Cl)ccc1N2c1ccc(Br)cc1 | 0 |  |
| < 5 | COc1ccc(N2c3cc(Cl)ccc3S(=O)(=O)c3c(N)nc(N)nc32)cc1 | 40.9 |  |
| < 5 | Nc1n[nH]c2c1S(=O)(=O)c1ccc(Cl)cc1N2c1ccc(Br)cc1 | 26.7 |  |
| < 5 | Cc1ccccc1N1c2ccc(Cl)cc2S(=O)(=O)c2c(N)nc(N)nc21 | 0 |  |
| < 5 | Nc1n[nH]c2c1S(=O)(=O)c1cc(Cl)ccc1N2c1ccc(Cl)cc1 | 0 |  |
| < 5 | COc1cccc(N2c3ccc(Cl)cc3S(=O)(=O)c3c(N)nc(N)nc32)c1 | 0 |  |
|  | CC(=O)N[C@@H](CC(C)C)C(=O)N[C@@H](CC(C)C)C(=O)N[C@H](C=O)CCCNC(=N)N [LEUPEPTIN] | 89.1 |  |
| < 5 | Nc1nc(N)c2c(n1)N(c1ccccc1)c1ccc(Cl)cc1S2(=O)=O | 0 |  |
| < 5 | COc1ccc(N2c3cc(Cl)ccc3S(=O)(=O)c3c(N)n[nH]c32)cc1 | 54.8 |  |

| Structure (SMILES) | inhibition [1] [%] | inhibition at 10 µM (Plasmodium berghei [2]) [%] | other results |
| --- | --- | --- | --- |
| Cc1ccccc1N1c2cc(Cl)ccc2S(=O)(=O)c2c(N)n[nH]c21 | < 5 | 92.3 | Activity (Plasmodium berghei [3]): inactive; Activity (Plasmodium berghei [4]): 9.75%; Activity (Plasmodium berghei [5]): 13 days |
| Nc1nc(N)c2c(n1)N(c1ccccc1)c1cc(Cl)ccc1S2(=O)=O | < 5 | 83.7 | Activity (Plasmodium berghei [4]): 12.7%; Activity (Plasmodium berghei [5]): 10.8 days |
| Nc1n[nH]c2c1S(=O)(=O)c1ccc(Cl)cc1N2c1cccc(Cl)c1 | 85.4 | 58.9 | Activity (Plasmodium berghei [4]): 10.33%; Activity (Plasmodium berghei [5]): 12.5 days |
